Assay outcomes from PubChem BioAssay.
A3A deaminase – inhibitors of human APOBEC3A DNA deaminase; P31941; recombinant A3A, FAM/TAMRA ssDNA deamination fluorescence; inhibition, % at 20 µM; hit rate 0.41% among 330,000;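 active means at least 40% inhibition at 20 µM here, with at most 30% in a related deaminase screen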
Target sequence (P31941 whole entry, looked up): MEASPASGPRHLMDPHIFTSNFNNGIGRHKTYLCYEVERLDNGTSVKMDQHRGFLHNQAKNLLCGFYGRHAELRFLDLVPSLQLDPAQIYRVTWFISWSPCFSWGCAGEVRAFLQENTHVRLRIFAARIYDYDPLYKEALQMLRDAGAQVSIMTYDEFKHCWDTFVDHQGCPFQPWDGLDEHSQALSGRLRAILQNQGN
ABHD5 PLIN5 PPI – inhibitors of human ABHD5-perilipin-5 interaction | Q00G26+Q8WTS1 | Split G. princeps luciferase complementation, luminescence, 4 h | inhibition, % at 4 µM | hit rate 0.78% among 360,000;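 active means inhibition above the mean inhibition across every tested compound plus 3 SD, cut at about 22% in these data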
APOBEC3G inh – APOBEC3G (human) deaminase inhibition; Q9HC16; recombinant A3G, ssDNA deamination FAM/TAMRA fluorescence; inhibition, % at 20 µM; hit rate 0.28% among 330,000;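 active means inhibition of at least 40% at 20 µM, with no more than 30% in the related APOBEC3A deaminase screen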
Target sequence (Q9HC16 whole entry, looked up): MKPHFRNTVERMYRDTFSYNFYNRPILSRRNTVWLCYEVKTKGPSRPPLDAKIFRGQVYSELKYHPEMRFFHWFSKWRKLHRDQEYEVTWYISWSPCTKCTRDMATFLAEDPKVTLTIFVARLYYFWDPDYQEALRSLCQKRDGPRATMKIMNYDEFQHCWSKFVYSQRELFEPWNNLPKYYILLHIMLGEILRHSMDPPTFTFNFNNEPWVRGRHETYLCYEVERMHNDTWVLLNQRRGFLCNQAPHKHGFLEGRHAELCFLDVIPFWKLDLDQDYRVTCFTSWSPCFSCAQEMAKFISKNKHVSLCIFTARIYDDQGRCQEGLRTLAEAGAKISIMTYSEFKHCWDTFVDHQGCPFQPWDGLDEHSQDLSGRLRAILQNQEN
FN deposition inh – fibronectin deposition inhibition. AH1F fibroblasts, Alexa488-fibronectin deposition fluorescence, overnight. inhibition, % at 12.6 µM. hit rate 0.086% among 350,000. AID 743247;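 active means mean inhibition across replicates of 30% or more, regardless of how many single replicates reach that level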
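Schedule: 1 h cell adhesion before compound, then overnight fibronectin incubation; test system: AH1F fibroblast monolayer depositing Alexa488-labelled fibronectin into matrix; quantity: 10000 AH1F cells per well; probe or stimulus: fluorescent fibronectin at 24 nM final; signal: fluorescence, ex 485 nm, em 525 nm; evaluation: percent inhibition as loss of matrix-bound fibronectin fluorescence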
APOBEC3A confirm – confirmation of human APOBEC3A DNA deaminase inhibitors | inhibition, % at 20 µM | shares compounds with A3A deaminase | hit rate 63% among 1,400 | AID 493151 | recombinant A3A, ssDNA deaminase UDG fluorescence assay;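 active means inhibition reaching a set limit, 80% of the first screen's cutoff, at 20 µM in any replicate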
UDG ctr A3A – UDG inhibition in APOBEC3A counter-screen; AID 504714; 1,000 tested, under 10 active; shares compounds with A3A deaminase; UDG counterscreen, FAM/TAMRA uracil oligo fluorescence; inhibition, % at 20 µM; call rule not given here
Each line names hits and unclear results; the compound was inactive in the other large screens (follow-up assays come after a bar, where shown). Rows were chosen to be rich in hits. Some 1.2% of all compounds tested hit in one or more screens of this group.

CCOC(=O)c1c(/N=C/c2ccccc2O)sc2c1CCC2	A3A deaminase 97.6 | APOBEC3A confirm inactive | UDG ctr A3A inactive
COC(=O)C1=C(C)N(Cc2ccccc2)C(=NCc2cc(OC)c(OC)c(OC)c2)N[C@H]1c1ccc(Br)cc1	A3A deaminase 46.1 (no result: FN deposition inh) | APOBEC3A confirm 60.5 | UDG ctr A3A inactive
Cc1ccccc1N=Nc1ccc(O)c2ncccc12	none (no result: A3A deaminase, APOBEC3G inh)
CC1(C)CN(c2cccc(-c3ccnc4ncnn34)c2)C1=O	A3A deaminase 54 | APOBEC3A confirm inactive | UDG ctr A3A inactive
C=CCn1c(SCCN2C(=O)c3ccccc3C2=O)nc2scc(-c3ccc(F)cc3)c2c1=O	none (no result: A3A deaminase, APOBEC3G inh)
CC(C)NC(=O)Nc1cccc2c1O[C@H](CN(C)C(=O)NC(C)C)[C@H](C)CN(C)C2=O	none (no result: A3A deaminase, ABHD5 PLIN5 PPI, APOBEC3G inh)
COc1cccc(NC(=O)N2CC(=O)N3[C@H](CO)[C@H](c4ccc(C5=CCCC5)cc4)[C@@H]3C2)c1	none (no result: A3A deaminase, ABHD5 PLIN5 PPI, APOBEC3G inh)
Cc1ccc(CSc2ncn(-c3ccccc3)n2)cc1	A3A deaminase 40.8 | APOBEC3A confirm inactive
C[N+](C)(C)C/C=C1/COCO1	A3A deaminase 48 (no result: FN deposition inh) | APOBEC3A confirm 76 | UDG ctr A3A inactive
CN(Cc1ccccc1)C1=CC(=[N+]2CCCC2)CC(C)(C)C1	A3A deaminase 57.1 | APOBEC3A confirm 69.7 | UDG ctr A3A inactive
CCOC(=O)CN1C(=O)N[C@@H](CCc2ccccc2)[C@@H](C(=O)OC)[C@H]1C	none
COc1ccc(CNCCC2(O)CC(C)N(C)CC2C)cc1OC (configuration not stated)	none
CCn1c(C)[n+](CC)c2ccc(S(=O)(=O)N(C)C)cc21	none
C[C@H](CO)N1C[C@H](C)[C@@H](CN(C)Cc2ccc(-c3ccccc3)cc2)Oc2c(NC(=O)CCC(F)(F)F)cccc2C1=O	none (no result: A3A deaminase, ABHD5 PLIN5 PPI, APOBEC3G inh)
Cn1cnc([N+](=O)[O-])c1Sc1nc2ccccc2[nH]1	none
CCn1c(C)[n+](CC)c2ccc(S(=O)(=O)NC)cc21	A3A deaminase 76.1 | APOBEC3A confirm 48.8 | UDG ctr A3A inactive
O=C(NC1=NCCS1)C1CCN(S(=O)(=O)c2cc([N+](=O)[O-])ccc2Cl)CC1	A3A deaminase 53 | APOBEC3A confirm 53 | UDG ctr A3A inactive
COc1ccc(CN(C)C(=O)CCCNC(=O)c2ccc(Cl)cc2)cc1	A3A deaminase 46 | APOBEC3A confirm inactive
COc1ccc(NC(=O)CN(C2CCCCC2)S(C)(=O)=O)cc1OC	none (no result: FN deposition inh)
FC(F)(F)c1ccc2c(c1)n(Cc1ccccc1)c1[n+]2CCCCC1	none (no result: FN deposition inh)
O=C(COc1ccccc1/C=C1/NC(=O)NC1=O)Nc1ccccc1	A3A deaminase 46 | APOBEC3A confirm 68 | UDG ctr A3A inactive
CCOC(=O)C1CCN(S(=O)(=O)c2ccc3c(c2)CC(=O)N3C)CC1	A3A deaminase 51.6 | APOBEC3A confirm 54.9 | UDG ctr A3A inactive
CCN1C(=NCCOC)N[C@@H](CCc2ccccc2)[C@H](C(=O)OC)[C@H]1C	A3A deaminase 46 | APOBEC3A confirm 66 | UDG ctr A3A inactive
C[C@@H]1CN([C@@H](C)CO)C(=O)c2cc(NC(=O)CCC(F)(F)F)ccc2O[C@@H](C)CCCCO[C@H]1CN(C)C(=O)Cc1ccccc1	none (no result: A3A deaminase, ABHD5 PLIN5 PPI, APOBEC3G inh)
Cc1ccc2c(c1)N(C)/C(=C/c1cccc[n+]1C)S2	A3A deaminase 67 | APOBEC3A confirm 91 | UDG ctr A3A inactive
O=C(C[n+]1cccc(C(=O)Nc2ccccc2)c1)c1ccccc1	none (no result: A3A deaminase, APOBEC3G inh)
CSCCOC(=O)c1[nH]c2c(c1C)C(=O)CC(c1ccco1)C2 (configuration not stated)	A3A deaminase 44 | APOBEC3A confirm 39 | UDG ctr A3A inactive
COc1cccc(CNC(=O)C[C@@H]2CC[C@H]3[C@H](COc4ccc(NC(C)=O)cc4C(=O)N3C)O2)c1	none (no result: A3A deaminase, ABHD5 PLIN5 PPI, APOBEC3G inh)
Cc1noc(C)c1NC(=O)Nc1ccc2c(c1)C(=O)N([C@@H](C)CO)C[C@@H](C)[C@@H](CN(C)C(=O)NC(C)C)OCCCC[C@@H](C)O2	none (no result: A3A deaminase, ABHD5 PLIN5 PPI, APOBEC3G inh)
CCOC(=O)C1CCN(S(=O)(=O)c2ccc3c(c2)CCCN3C(C)=O)CC1	none (no result: FN deposition inh)
COc1cc(/C=C/c2cc[n+](C)cc2)ccc1OCC(=O)Nc1ccc(Cl)c(Cl)c1	A3A deaminase 80.8 | APOBEC3A confirm 77.5 | UDG ctr A3A inactive
CO[C@@H](CN(C)Cc1cc(F)ccc1F)[C@H](C)CN(C(=O)Nc1ccc(F)cc1)[C@H](C)CO	none (no result: A3A deaminase, ABHD5 PLIN5 PPI, APOBEC3G inh)
CCN1C(=NCC(C)C)N[C@@H](c2cccc(F)c2)C(C(=O)OC)=C1C	none
COc1ccc(NC(=O)COc2ccc(/C=C/c3cc[n+](C)cc3)cc2OC)cc1	A3A deaminase 52.0 | APOBEC3A confirm 75.9 | UDG ctr A3A inactive
CCCCCn1c2c(c(=N)c3ccccc31)CCC2	A3A deaminase 58 | APOBEC3A confirm 74 | UDG ctr A3A inactive
COCCN=C1N[C@@H](c2ccc(Br)cc2)C(C(=O)OC)=C(C)N1Cc1ccccc1	A3A deaminase 53.8 | APOBEC3A confirm 39.6 | UDG ctr A3A inactive
CCC(C)NC(=O)CSc1ccc(S(=O)(=O)N(C)C2CCCCC2)cn1 (configuration not stated)	A3A deaminase 41.8 | APOBEC3A confirm inactive | UDG ctr A3A inactive
CC(=O)N1CCN(c2ccc(S(=O)(=O)N3CCCCC3)cn2)CC1	none
CN(C)C(=O)C[C@@H]1CC[C@@H]2[C@H](COc3ccc(NC(=O)C4CCCC4)cc3C(=O)N2C)O1	none (no result: A3A deaminase, ABHD5 PLIN5 PPI, APOBEC3G inh)
COC(=O)C1=C(C)N(Cc2ccccc2)C(=NCc2cc(OC)c(OC)c(OC)c2)N[C@H]1c1ccccc1	A3A deaminase 70.1 (no result: ABHD5 PLIN5 PPI, FN deposition inh) | APOBEC3A confirm 46.6
N#C/C(=C\c1ccc(Cl)cc1)c1nc(-c2ccco2)cs1	A3A deaminase 40.7 | APOBEC3A confirm inactive
Cc1ccc(-c2c(C(=O)N/N=C/c3ccco3)nnn2-c2nonc2N)cc1	A3A deaminase 60.9 | APOBEC3A confirm inactive
CCOC(=O)CN1C(=O)S/C(=C/c2ccc(N3CCCCC3)o2)C1=O	none
CCN1C(=NCc2ccc(OC)cc2)N[C@@H](c2ccccc2)[C@H](C(=O)OC)[C@H]1C	A3A deaminase 41 | APOBEC3A confirm 56 | UDG ctr A3A inactive
N#Cc1ccccc1S(=O)(=O)N1CCN(C(=O)c2cc3c(s2)CCC3)CC1	A3A deaminase 51 | APOBEC3A confirm 36 | UDG ctr A3A inactive
N#C/C(=C/c1ccc(OCc2ccc(C(=O)O)cc2)cc1)C(=O)Nc1ccccc1	A3A deaminase 78.9 (no result: FN deposition inh) | APOBEC3A confirm 75.3 | UDG ctr A3A inactive
C[C@@H]1CN([C@H](C)CO)C(=O)c2cc(-c3cccnc3)cnc2O[C@@H]1CN(C)C(=O)NC1CCCC1	none (no result: A3A deaminase, ABHD5 PLIN5 PPI, APOBEC3G inh)
C[N+]1(CCn2ccc3ccccc32)CCCCC1	A3A deaminase 63 (no result: FN deposition inh) | APOBEC3A confirm 68 | UDG ctr A3A inactive
Cc1ccc(C(C(=O)NC2CCCCC2)N(C(=O)Cc2c[nH]c3ccccc23)c2ccccc2C)o1 (configuration not stated)	A3A deaminase 44.9 | APOBEC3A confirm inactive | UDG ctr A3A inactive
CO[C@@H]1CN(C)C(=O)c2ccc(NC(=O)NC(C)C)cc2OC[C@@H](C)N(C(=O)CC2CC2)C[C@H]1C	none (no result: A3A deaminase, ABHD5 PLIN5 PPI, APOBEC3G inh)
C[C@@H](NC(=O)C[C@@H]1CC[C@@H]2[C@H](COC[C@H](O)CN2Cc2ccc(C(F)(F)F)cc2)O1)c1ccccc1	none (no result: A3A deaminase, ABHD5 PLIN5 PPI, APOBEC3G inh)
CC(=O)Nc1cccc2c1O[C@@H](CN(C)S(C)(=O)=O)[C@H](C)CN(C)C2=O	none (no result: A3A deaminase, ABHD5 PLIN5 PPI, APOBEC3G inh)
